Most compounds without a hit are left out; they make up all but 3% or so of the library.
UBC13 polyUb: inhibitors of human UBC13 polyubiquitin chain formation | P61088 | TR-FRET | inhibition, % at 20 µM | 330,000 compounds, 0.47% hits | AID 485273; in the data active = inhibition above about 45%, passing the limit was not always enough
Target sequence (P61088 whole entry, looked up): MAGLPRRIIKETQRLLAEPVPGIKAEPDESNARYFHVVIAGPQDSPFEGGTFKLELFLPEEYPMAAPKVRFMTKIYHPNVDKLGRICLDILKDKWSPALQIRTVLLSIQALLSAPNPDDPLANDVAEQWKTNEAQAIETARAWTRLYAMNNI
MEKK2 WT-MEK5: raises or lowers MEK5 binding to wildtype human MEKK2 PB1 domain; bead flow cytometry, Alexa488-MEK5 binding to MEKK2 WT; actives lie on both sides; binding response (% of control), % at 10 µM; 290,000 compounds, 1.1% hits; AID 1531; in the data active = binding response below about 67% or above about 130%
MEKK2 mut-MEK5: signal of MEK5 binding to mutant human MEKK2 PB1 domain | bead flow cytometry, Alexa488-MEK5 binding to MEKK2 mutant | percent response, % at 10 µM | 290,000 compounds, 0.35% hits | AID 1530; in the data active = percent response above about 24%, passing the limit was not always enough
UCH37 DUB inh: human UCH37 deubiquitinating enzyme inhibition | Q9Y5K5 | purified proteasome/UCH37, Ub-AMC cleavage fluorescence | inhibition, % (no concentration beside the values) | 330,000 compounds, 0.33% hits | AID 588478;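 active = mean inhibition over replicate wells above about 20%, limit read from the data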;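 note: 0% = compound-free wells with enzyme and 100% = wells lacking proteasome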
Target sequence (Q9Y5K5 whole entry, looked up): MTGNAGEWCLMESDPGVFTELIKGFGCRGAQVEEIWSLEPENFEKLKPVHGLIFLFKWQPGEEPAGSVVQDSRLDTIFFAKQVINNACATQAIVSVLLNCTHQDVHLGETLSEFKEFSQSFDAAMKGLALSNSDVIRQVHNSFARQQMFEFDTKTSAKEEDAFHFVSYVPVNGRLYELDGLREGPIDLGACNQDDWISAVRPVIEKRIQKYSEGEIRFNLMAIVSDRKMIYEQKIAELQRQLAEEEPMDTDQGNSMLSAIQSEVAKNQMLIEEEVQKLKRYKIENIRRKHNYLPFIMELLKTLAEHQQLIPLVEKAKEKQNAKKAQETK
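Signal – fluorescence, ex 355 nm, em 460 nm · System – Proteasome-bound UCH37 · Input – 0.15 nM proteasome as dispensed · Timing – 30 min preincubation with enzyme, 25 min cleavage at room temperature · Read-out basis – percent inhibition of cleavage signal versus uninhibited and no-proteasome wells · Medium – Tris-HCl pH 7.4 with ATP-MgCl2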
MEKK3 PB1 HTS: raises or lowers MEK5 binding to the human MEKK3 PB1 domain | bead-based flow cytometry, Alexa488-MEK5 binding to MEKK3; actives lie on both sides; 0 = blocked by unlabeled MEK5, 100 = vehicle | Q99759 | 290,000 compounds, 1.4% hits | binding response (% of control), % at 10 µM;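 active = binding response more than 3 SD above or below the average of its plate-row segment, actives on both sides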;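 note: Alexa488 bead fluorescence after subtracting the streptavidin-only scavenger bead signal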
Apaf1 inhib: blocks human Apaf-1 apoptosome activity; reconstituted apoptosome caspase-3 activity, DEVD-Rh110 fluorescence; AID 489030; inhibition, % at 20 µM; O14727; 330,000 compounds, 0.71% hits; active = inhibition of at least 40% at 20 µM;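 note: plate controls were DMSO wells for no effect and DEVD-CHO caspase inhibitor wells for full effect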
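Assay system: Apoptosome proteins | Medium: pH 7.5 Hepes buffer with CHAPS, BSA, DTT | Also added: Cytochrome c and DEVD-Rh110 substrate | Times: 30 min plus 50 min, RT | Detection: Rhodamine 110 fluorescence at Ex 480/Em 540 nm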
MEKK2wt confirm: raises or lowers MEK5 binding to wildtype human MEKK2, retest; shares compounds with MEKK3 PB1 HTS; bead flow cytometry, Alexa488-MEK5 binding to MEKK2 WT; actives lie on both sides; binding response (% of control), % at 10 µM; 5,900 compounds, 2.4% hits; in the data active = binding response below about 16% or above about 210%; inactive = in between
MEKK2mut-MEK5: signal of MEK5 binding to mutant human MEKK2, retest. shares compounds with MEKK3 PB1 HTS. bead flow cytometry, Alexa488-MEK5 binding to MEKK2 mutant. percent response, % at 10 µM. 5,900 compounds, 2% hits; in the data active = percent response mostly above about 71%, no sharp cut-off; inactive = mostly below about 38%;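 note: higher means compound restores mutant binding toward wildtype level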
MEKK3 confirm: confirmation of inhibitors of MEK5 binding to human MEKK3; shares compounds with MEKK3 PB1 HTS; bead flow cytometry, Alexa488-MEK5 binding to MEKK3; active compounds read low; binding response (% of control), % at 10 µM; 5,900 compounds, 1.8% hits; AID 1894;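 active = binding response below 72% of control, or above a set upper limit, though filed actives all read lower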;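 note: 100% = DMSO only wells and 0% = binding blocked by excess unlabeled MEK5; lower values mean stronger disruption of MEK5 binding to MEKK3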
Active calls of the source: *; i = inactive; · = no result shown; [ ] = another dose, or the depositor's remark.

SMILES	UBC13 polyUb	MEKK2 WT-MEK5	MEKK2 mut-MEK5	UCH37 DUB inh	MEKK3 PB1 HTS	Apaf1 inhib	MEKK2wt confirm	MEKK2mut-MEK5	MEKK3 confirm
C#CCOCCOCCOCCNc1nc(N2CCN(C(=O)[C@H]([C@@H](C)CC)n3cc([C@@H](N)CC(C)C)nn3)CC2)nc(N2CCN(C(=O)[C@H](Cc3cc4ccccc4[nH]3)n3cc([C@@H](N)CC(C)C)nn3)CC2)n1	40	151*	52*	0	108	58*	252*	169*	116
Cc1ccc(C)c(NC(=O)c2ccc(S(=O)(=O)C(F)F)cc2)c1	12	109	1	1	132*	0	99	-3	101
CCOC(=O)c1ccc(NC(=S)Nc2ccccc2)cc1	1	93	1	0	64*[inhibitor]	5	97	-1	101
COC(=O)c1ccc(S(=O)(=O)c2ccc(Cl)cc2)c(N)c1	21	102	4	-247	101	7	·	·	·
CCC(C)(C)NC(=O)c1ccc2c(c1)N(CC(=O)N1CCCC1)C(=O)C(C)(C)O2	-7	101	10	4	108	0	·	·	·
O=C(CNS(=O)(=O)c1cccs1)NCc1ccc(F)cc1	-1	130	6	1	142*	2	102	1	102
COC(=O)c1cc(C)sc1NC(=O)C1CC(=O)NN1Cc1ccccc1 (stereo not given)	12	108	1	0	137*	-1	98	-1	104
c1ccc(NCc2ccccn2)cc1	-6	130	6	0	138*	-6	94	-7	96
O=C(Nc1ccc(Cl)cc1)Nc1ccc2c(c1)N1CCN=C1S2	12	141*	14	2	100	22	143	27	104
Cc1cccc(OCC(=O)N/N=C/c2ccc(N(C)C)cc2)c1	1	99	-1	·	101	1	·	·	·
COc1ccc(NC(=O)COC(=O)CNS(=O)(=O)c2ccc(F)c(F)c2F)cc1OC	-4	105	0	6	135*	-7	103	5	107
COc1ccc(-n2c(=O)c3ccccc3n(CC(=O)NC3CCCCC3)c2=O)cc1	1	121	4	0	124*	-2	104	2	102
COc1ccc(NC(=O)C(=O)NCC(c2ccco2)N2CCc3ccccc32)cc1 (stereo not given)	2	·	·	3	·	15	·	·	·
O=C(O)CCC(=O)N1N=C(c2c(-c3ccccc3)c3cc(Cl)ccc3[nH]c2=O)CC1c1cccs1 (stereo not given)	-4	105	1	-33	134*	16	102	-3	101
Cc1cc(C(=O)N/N=C/c2cc(N=Nc3ccccc3)ccc2O)n[nH]1	·	66	-4	·	38*[inhibitor]	·	79	-16	86
O=C(O)C1CC=CCC1C(=O)Nc1cccnc1 (stereo not given)	-3	99	-3	4	98	0	·	·	·
CCCCn1c(N)c(S(=O)(=O)c2ccc(C)cc2)c2nc3ccccc3nc21	4	91	-2	-297	98	1	·	·	·
O=C(Nc1ccc(OC(F)F)cc1)Nc1cccc(C(F)(F)F)c1	5	209*	17	2	113	1	115	-1	93
COc1cccc(NC(=O)CN(c2cccc(OC)c2)S(C)(=O)=O)c1	6	98	-3	3	102	4	·	·	·
Cc1ccc(N(Cc2cc3ccc(C)cc3[nH]c2=O)C(=O)c2ccco2)c(C)c1	-5	117	22	-7	132*	-2	102	5	107
CC1CCN(C(=O)C2CCN(S(=O)(=O)c3cccs3)CC2)CC1	2	103	0	-1	101	-1	·	·	·
O=[N+]([O-])c1ccc(-c2nc(Nc3cccc(O)c3)c3ccccc3n2)cc1	9	146*	19	1	112	14	120	4	102
Cc1ccc2nc(-c3ccc(NC(=S)NC(=O)C(C)C)cc3)sc2c1	3	80	-7	-12	82	2	·	·	·
N=C1/C(=C\c2ccc(SCc3ccccc3)o2)C(=O)N=C2SC(CC(=O)N3CCOCC3)=NN12	3	50	-12	11	48*[inhibitor]	5	94	-6	94
C#CCOC(=O)C(NC(=O)c1ccccc1)=C(C)C	3	114	7	-1	110	-1	·	·	·
SMILES	UBC13 polyUb	MEKK2 WT-MEK5	MEKK2 mut-MEK5	UCH37 DUB inh	MEKK3 PB1 HTS	Apaf1 inhib	MEKK2wt confirm	MEKK2mut-MEK5	MEKK3 confirm
O=C(CNc1ccccc1)N/N=C/c1ccc([N+](=O)[O-])cc1	-34	106	0	·	134*	-2	100	3	102
Brc1ccccc1OCCNCc1ccccc1	6	95	-11	5	88	2	·	·	·
O=C(O)C1CCN(S(=O)(=O)c2ccc(N3CCOCC3)c([N+](=O)[O-])c2)CC1	1	96	-5	5	103	-3	·	·	·
COc1ccc(C(=O)N(CC2CCCO2)C(C(=O)NCCC(C)C)c2ccc(C)cc2)cc1OC (stereo not given)	-2	111	2	2	132*	12	90	1	94
Cn1c(SCC#N)nc2ccccc2c1=O	5	116	29	1	128*	-3	96	-12	99
C=CCc1cccc(/C=N/NC(=O)CCCNc2ccc(C)cc2)c1O	·	248*	89*	·	109	·	104	2	103
COC(=O)C1=C(C)N(c2ccc(C)c(C)c2)/C(=C/c2ccco2)C1=O	0	97	-1	5	102	-1	·	·	·
CCOC(=O)c1cc(CC)sc1NC(=O)C1CC(=O)NN1Cc1ccccc1 (stereo not given)	-8	108	13	2	101	33	·	·	·
COc1ccc(N2CC(C)Cn3c2nc2c3c(=O)n(Cc3ccccc3)c(=O)n2C)c(OC)c1 (stereo not given)	-14	82	-2	2	73*[inhibitor]	5	98	-7	105
C=CCc1cccc(C=NNC(=O)c2ccccc2Br)c1O	·	·	·	0	·	·	·	·	·
CN1CCc2c(sc3c2C(=O)NC(c2ccco2)N3)C1 (stereo not given)	-6	95	-1	-6	97	3	·	·	·
